Experimental data pooled from the literature.
Lines come from different studies, so protocols differ. ≈ marks a conversion by molar mass, not a printed value.

Compound | organism | assay | system | setting | measurement | value
CN(Cc1ccc(C2(C(F)(F)F)CC2)cc1)Cc1cccc2ccccc12 | Trichophyton mentagrophytes | microbial growth, disc diffusion | ATCC18748 | 0.256 µg/mL, 72 h | inhibition zone | ≥ 55 mm
CC(=O)Oc1ccc(-c2c(C(N)=O)c(N)n(N)c(=O)c2C#N)cc1 | Enterobacter cloacae | microbial growth, well diffusion | ATCC23355 | 500 µg/mL | inhibition zone | 12 mm
O=C1C=C2NCCc3c[nH]c(c32)C1=O | Babesia divergens | parasite growth, SYBR Green |  | 60 h, blood stage | IC50 | 10 µM
COC1=CC(=O)c2ccccc2C1=O | Trichophyton mentagrophytes | microbial growth, broth dilution | ATCC9533 | 96 h | MIC | 6.25 µg/mL (≈ 33.2 µM)
CN(Cc1ccc(C(C)(C)C)cc1)Cc1cccc2ccccc12 | Trichophyton mentagrophytes | microbial growth, disc diffusion | ATCC18748 | 0.002 µg/mL, 72 h | inhibition zone | 27.8 mm
NC1=CC2=NCCc3c[nH]c(c32)C1=O | Babesia divergens | parasite growth, SYBR Green |  | 60 h, blood stage | IC50 | 0.411 µM
N#Cc1c(-c2ccc(Cl)cc2Cl)c(C(N)=O)c(N)n(N)c1=O | Enterobacter cloacae | microbial growth, well diffusion | ATCC23355 | 500 µg/mL | inhibition zone | 14 mm
O=C1c2[nH]cc3c2C(=NCC3)c2c(-c3ccc(O)cc3)c[nH]c21 | Babesia divergens | parasite growth, SYBR Green |  | 60 h, blood stage | IC50 | 0.614 µM
CN(C)c1ccc(-c2c(C(N)=O)c(N)n(N)c(=O)c2C#N)cc1 | Enterobacter cloacae | microbial growth, well diffusion | ATCC23355 | 500 µg/mL | inhibition zone | 17 mm
